Data reported in ChEMBL document CHEMBL1152541, “Staurosporine tethered peptide ligands that target cAMP-dependent protein kinase (PKA): optimization and selectivity profiling” (Bioorg Med Chem, 2009).
*1 amine or outer side, *2 acyl side, *3 side chain or, on linkers, in order; H or OH if unused. Where a SMILES comes first, the peptide text is derived from it. Bridges are numbered along the chain shown (N, C = ends). [ ]: non-standard residue; d: D form. The star is where a group is joined. Staurosporine = CO[C@@H]1[C@H](N(C)*)C[C@H]2O[C@]1(C)n1c3ccccc3c3c4c(c5c6ccccc6n2c5c31)C(=O)NC4; Suc = O=C(CCC(=O)[*:2])[*:1]; Dap = NC[C@H](N)C(=O)O; βAla = NCCC(=O)O

How the values were obtained:
[1] = target: T1, Tyrosine-protein kinase JAK3 (Homo sapiens) (UniProt P52333); assay: Binding affinity to human JAK3 kinase domain 2 at 500 nM by cell-based competition binding assay relative to control in presence of DTT
T1 sequence (whole entry): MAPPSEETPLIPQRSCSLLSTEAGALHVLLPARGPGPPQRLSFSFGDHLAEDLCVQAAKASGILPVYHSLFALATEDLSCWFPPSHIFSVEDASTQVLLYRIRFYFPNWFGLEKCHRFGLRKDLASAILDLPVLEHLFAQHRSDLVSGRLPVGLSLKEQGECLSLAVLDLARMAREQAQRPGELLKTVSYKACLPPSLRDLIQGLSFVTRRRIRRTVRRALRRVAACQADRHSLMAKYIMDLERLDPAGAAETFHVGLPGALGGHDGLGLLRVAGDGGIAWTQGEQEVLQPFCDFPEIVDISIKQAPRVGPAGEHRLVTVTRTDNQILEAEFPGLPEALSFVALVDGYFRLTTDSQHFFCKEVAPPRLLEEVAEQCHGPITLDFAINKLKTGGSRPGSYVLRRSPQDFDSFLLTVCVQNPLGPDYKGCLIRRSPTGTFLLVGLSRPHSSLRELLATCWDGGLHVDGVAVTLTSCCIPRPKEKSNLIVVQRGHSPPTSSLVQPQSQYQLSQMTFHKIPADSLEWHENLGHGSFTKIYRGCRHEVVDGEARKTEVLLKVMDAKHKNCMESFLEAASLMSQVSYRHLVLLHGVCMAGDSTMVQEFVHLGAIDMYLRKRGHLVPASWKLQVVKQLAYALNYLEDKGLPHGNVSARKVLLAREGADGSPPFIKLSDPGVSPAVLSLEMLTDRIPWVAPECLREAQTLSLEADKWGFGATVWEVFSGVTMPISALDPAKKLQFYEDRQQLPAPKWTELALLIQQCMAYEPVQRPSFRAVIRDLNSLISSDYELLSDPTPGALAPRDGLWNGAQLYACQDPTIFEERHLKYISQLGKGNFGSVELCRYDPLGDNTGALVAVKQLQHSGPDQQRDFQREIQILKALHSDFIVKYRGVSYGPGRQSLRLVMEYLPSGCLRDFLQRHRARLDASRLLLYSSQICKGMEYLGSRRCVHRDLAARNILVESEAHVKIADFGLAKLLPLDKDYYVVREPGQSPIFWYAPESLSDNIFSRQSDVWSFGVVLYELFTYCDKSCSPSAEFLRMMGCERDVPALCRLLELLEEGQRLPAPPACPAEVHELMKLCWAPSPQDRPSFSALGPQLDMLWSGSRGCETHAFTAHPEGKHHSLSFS
Method in brief: (§1)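 Competition binding screen (Ambit) across a panel of 90 kinases, scoring test ligand displacement of each kinase's binding relative to control. The screen ran under reducing conditions with 7.5 mM DTT.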

[2] = target: Serine/threonine-protein kinase pim-3 (Homo sapiens) (UniProt Q86V86); assay: Binding affinity to human PIM3 at 500 nM by cell-based competition binding assay relative to control in presence of DTT
[3] = target: Mitogen-activated protein kinase 11 (Homo sapiens) (UniProt Q15759); assay: Binding affinity to human p38beta at 500 nM by cell-based competition binding assay relative to control in presence of DTT
Mitogen-activated protein kinase 11 (Homo sapiens), sequence (Q15759 whole entry): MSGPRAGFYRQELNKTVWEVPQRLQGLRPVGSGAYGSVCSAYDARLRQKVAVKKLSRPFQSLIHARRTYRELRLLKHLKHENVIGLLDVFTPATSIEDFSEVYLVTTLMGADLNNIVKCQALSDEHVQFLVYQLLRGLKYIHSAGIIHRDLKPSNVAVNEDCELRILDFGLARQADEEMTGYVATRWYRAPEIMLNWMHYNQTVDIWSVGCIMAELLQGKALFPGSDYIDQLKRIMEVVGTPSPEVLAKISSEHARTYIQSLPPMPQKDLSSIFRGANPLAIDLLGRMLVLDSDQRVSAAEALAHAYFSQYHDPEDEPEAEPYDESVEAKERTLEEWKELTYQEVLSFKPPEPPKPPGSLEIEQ

[4] = target: Serine/threonine-protein kinase pim-3 (Homo sapiens) (UniProt Q86V86); assay: Binding affinity to human PIM3 at 200 nM by cell-based competition binding assay relative to control in presence of DTT
[5] = target: Platelet-derived growth factor receptor alpha (Homo sapiens) (UniProt P16234); assay: Binding affinity to human PDGFRalpha at 200 nM by cell-based competition binding assay relative to control in presence of DTT
Platelet-derived growth factor receptor alpha (Homo sapiens), sequence (P16234 whole entry): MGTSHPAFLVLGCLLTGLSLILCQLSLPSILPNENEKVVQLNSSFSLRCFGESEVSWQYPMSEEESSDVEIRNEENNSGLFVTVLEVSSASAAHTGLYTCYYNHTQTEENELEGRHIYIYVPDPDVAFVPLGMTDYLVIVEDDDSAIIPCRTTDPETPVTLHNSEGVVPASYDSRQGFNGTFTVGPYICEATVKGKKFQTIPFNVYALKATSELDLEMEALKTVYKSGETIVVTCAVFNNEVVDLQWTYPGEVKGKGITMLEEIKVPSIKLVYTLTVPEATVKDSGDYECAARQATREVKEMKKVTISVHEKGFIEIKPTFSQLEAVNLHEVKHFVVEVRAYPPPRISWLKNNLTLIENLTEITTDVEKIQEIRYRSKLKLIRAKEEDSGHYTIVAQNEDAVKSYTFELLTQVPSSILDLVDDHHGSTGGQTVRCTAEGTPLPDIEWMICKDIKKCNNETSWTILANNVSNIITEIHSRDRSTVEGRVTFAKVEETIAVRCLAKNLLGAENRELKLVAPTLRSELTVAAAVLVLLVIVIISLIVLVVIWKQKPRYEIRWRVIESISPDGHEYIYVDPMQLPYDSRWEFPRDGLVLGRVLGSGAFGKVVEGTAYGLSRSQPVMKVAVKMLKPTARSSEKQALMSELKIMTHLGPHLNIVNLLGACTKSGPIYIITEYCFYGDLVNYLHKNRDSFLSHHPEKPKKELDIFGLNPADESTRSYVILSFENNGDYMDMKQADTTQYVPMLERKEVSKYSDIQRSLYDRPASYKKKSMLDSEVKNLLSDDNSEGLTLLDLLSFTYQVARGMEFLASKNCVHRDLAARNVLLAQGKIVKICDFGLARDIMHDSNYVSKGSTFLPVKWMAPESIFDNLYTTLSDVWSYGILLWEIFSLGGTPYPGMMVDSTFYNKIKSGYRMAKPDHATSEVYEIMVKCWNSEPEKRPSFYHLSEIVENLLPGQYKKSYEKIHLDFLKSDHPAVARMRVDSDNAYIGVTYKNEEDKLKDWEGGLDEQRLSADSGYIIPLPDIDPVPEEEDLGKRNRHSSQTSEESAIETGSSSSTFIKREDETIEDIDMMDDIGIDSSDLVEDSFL

[6] = target: T2, Serine/threonine-protein kinase DCLK1 (Homo sapiens) (UniProt O15075); assay: Binding affinity to human DCAMKL1 at 50 nM by cell-based competition binding assay relative to control in presence of DTT
T2 sequence (whole entry): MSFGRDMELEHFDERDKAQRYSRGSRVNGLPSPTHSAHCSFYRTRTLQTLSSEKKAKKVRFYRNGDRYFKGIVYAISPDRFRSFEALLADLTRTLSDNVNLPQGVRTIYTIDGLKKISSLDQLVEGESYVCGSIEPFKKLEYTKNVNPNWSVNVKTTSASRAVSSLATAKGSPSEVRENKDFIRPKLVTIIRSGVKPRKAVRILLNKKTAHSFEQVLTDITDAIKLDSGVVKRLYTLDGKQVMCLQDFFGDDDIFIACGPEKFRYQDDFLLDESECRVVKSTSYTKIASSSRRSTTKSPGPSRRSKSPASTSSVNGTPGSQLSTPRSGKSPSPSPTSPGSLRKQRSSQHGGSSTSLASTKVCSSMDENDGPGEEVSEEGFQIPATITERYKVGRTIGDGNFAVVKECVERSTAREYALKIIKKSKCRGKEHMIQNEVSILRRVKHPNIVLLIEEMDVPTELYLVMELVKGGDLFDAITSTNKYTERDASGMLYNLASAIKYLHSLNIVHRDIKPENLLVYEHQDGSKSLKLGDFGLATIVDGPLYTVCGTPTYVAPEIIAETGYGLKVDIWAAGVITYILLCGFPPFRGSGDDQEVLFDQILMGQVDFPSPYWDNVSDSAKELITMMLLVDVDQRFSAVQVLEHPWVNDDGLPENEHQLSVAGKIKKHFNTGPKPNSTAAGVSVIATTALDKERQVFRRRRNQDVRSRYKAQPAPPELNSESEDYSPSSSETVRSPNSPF
Method in brief: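 Commercial (Ambit) competitive kinase-binding panel of 90 kinases measured the binding profile. Run under reducing conditions of 7.5 mM DTT. Binding is expressed relative to control.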

[7] = target: Insulin-like growth factor 1 receptor (Homo sapiens) (UniProt P08069); assay: Binding affinity to human IGF1R at 50 nM by cell-based competition binding assay relative to control in presence of DTT; method in brief: as §1
Insulin-like growth factor 1 receptor (Homo sapiens), sequence (P08069 31-736 limits assumed): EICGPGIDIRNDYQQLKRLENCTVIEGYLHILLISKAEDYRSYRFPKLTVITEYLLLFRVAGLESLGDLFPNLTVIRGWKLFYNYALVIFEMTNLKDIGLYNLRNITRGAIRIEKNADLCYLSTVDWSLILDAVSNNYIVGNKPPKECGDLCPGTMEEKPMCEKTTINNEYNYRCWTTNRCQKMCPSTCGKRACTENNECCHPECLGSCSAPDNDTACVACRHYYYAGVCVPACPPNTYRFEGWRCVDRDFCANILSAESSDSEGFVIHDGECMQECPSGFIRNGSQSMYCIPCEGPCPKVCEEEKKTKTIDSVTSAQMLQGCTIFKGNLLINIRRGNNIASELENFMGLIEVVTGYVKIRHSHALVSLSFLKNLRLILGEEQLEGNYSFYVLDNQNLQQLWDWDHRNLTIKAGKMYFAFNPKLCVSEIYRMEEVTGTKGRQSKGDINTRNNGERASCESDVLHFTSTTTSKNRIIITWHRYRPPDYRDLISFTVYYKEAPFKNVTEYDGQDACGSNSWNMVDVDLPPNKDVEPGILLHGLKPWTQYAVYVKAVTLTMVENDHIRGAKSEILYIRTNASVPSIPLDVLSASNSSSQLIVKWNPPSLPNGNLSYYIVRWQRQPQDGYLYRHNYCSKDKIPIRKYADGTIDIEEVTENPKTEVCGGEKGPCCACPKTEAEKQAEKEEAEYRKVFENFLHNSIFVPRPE
Insulin-like growth factor 1 receptor (Homo sapiens), sequence (P08069 741-1367 limits assumed): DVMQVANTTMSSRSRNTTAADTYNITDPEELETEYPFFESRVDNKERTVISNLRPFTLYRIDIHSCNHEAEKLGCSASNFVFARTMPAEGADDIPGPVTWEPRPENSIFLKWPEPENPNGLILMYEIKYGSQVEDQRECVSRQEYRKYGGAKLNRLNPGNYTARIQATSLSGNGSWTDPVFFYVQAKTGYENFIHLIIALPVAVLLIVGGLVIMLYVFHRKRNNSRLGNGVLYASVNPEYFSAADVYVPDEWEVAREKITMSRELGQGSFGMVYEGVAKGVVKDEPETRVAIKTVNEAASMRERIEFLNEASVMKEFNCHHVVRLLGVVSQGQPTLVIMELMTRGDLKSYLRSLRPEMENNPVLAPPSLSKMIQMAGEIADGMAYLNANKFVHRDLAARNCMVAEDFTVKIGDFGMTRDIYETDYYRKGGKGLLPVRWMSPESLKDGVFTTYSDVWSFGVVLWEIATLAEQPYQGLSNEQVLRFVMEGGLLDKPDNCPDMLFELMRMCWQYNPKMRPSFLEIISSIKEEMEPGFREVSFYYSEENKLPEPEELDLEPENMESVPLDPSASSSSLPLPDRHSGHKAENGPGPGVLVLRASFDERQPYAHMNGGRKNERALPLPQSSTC

[8] = target: Insulin receptor (Homo sapiens) (UniProt P06213); assay: Binding affinity to human INSR at 50 nM by cell-based competition binding assay relative to control in presence of DTT; method in brief: as §1
Insulin receptor (Homo sapiens), sequence (P06213 28-758 limits assumed): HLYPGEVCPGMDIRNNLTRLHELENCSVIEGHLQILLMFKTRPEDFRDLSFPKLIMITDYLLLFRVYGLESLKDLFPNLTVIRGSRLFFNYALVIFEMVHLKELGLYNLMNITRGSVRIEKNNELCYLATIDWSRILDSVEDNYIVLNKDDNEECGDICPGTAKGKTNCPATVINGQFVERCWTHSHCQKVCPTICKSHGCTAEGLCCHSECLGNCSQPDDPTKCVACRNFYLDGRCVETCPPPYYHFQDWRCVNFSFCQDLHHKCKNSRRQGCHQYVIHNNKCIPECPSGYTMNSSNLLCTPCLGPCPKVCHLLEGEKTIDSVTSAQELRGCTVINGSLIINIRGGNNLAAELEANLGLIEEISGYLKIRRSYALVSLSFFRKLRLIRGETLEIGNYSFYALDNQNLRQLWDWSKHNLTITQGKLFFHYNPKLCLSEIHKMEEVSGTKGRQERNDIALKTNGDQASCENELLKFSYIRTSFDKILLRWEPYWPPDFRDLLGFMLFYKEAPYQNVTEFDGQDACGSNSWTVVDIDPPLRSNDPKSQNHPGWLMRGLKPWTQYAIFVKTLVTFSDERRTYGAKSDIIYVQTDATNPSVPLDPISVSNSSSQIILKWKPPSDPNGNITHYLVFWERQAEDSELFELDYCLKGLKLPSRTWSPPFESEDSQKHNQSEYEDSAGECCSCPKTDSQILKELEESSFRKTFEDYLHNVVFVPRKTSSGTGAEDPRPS
Insulin receptor (Homo sapiens), sequence (P06213 763-1382 limits assumed): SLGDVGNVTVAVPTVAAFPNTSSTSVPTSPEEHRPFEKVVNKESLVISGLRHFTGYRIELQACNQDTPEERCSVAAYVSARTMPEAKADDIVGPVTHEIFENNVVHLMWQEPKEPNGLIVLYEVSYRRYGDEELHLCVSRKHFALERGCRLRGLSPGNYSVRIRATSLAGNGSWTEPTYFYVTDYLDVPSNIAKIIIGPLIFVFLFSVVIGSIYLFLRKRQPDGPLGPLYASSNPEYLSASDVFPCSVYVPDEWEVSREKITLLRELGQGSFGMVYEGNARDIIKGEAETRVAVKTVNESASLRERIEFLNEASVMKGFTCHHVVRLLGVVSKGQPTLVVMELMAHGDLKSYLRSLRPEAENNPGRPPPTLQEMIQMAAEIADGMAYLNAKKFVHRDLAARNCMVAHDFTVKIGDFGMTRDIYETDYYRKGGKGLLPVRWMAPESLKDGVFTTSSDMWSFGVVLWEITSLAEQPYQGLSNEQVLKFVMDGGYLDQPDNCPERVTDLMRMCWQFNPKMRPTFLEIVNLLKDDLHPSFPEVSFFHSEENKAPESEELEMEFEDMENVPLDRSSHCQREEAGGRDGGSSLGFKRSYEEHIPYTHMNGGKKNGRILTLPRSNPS

[9] = target: Cyclin-dependent kinase 2 (Homo sapiens) (UniProt P24941); assay: Binding affinity to human CDK2 at 50 nM by cell-based competition binding assay relative to control in presence of DTT
Method in brief: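 Kinase binding profiling ran on a commercial (Ambit) competitive binding screen against a panel of 90 kinases. The screen used reducing conditions with 7.5 mM DTT. To withstand the DTT, the bivalent ligand was tested as its amide isostere, with the disulfide replaced. A staurosporine derivative carrying a 3 β-alanine linker was run as the reference compound.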

[10] = target: Serine/threonine-protein kinase PAK 2 (Homo sapiens) (UniProt Q13177); assay: Binding affinity to human PAK2 at 50 nM by cell-based competition binding assay relative to control in presence of DTT
Serine/threonine-protein kinase PAK 2 (Homo sapiens), sequence (Q13177 whole entry): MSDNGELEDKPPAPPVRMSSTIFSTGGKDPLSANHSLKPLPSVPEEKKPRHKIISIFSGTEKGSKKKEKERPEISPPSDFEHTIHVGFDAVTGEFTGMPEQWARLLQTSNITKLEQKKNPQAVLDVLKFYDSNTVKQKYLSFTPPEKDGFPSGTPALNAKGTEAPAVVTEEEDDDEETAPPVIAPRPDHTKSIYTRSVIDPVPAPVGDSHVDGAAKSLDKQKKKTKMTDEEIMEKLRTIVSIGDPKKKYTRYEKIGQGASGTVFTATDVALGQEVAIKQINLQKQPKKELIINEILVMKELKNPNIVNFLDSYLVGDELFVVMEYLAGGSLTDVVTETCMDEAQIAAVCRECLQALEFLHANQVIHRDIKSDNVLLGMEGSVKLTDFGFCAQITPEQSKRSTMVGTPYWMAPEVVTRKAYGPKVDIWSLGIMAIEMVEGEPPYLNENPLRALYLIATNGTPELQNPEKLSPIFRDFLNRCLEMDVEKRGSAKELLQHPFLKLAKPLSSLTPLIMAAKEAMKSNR

CO[C@@H]1[C@H](N(C)C(=O)CCC(=O)NCCC(=O)NCCC(=O)NCCC(N)=O)C[C@H]2O[C@]1(C)n1c3ccccc3c3c4c(c5c6ccccc6n2c5c31)C(=O)NC4
Activity [1]: 3.6%
Activity [2]: 10%
Activity [3]: 100%

CO[C@@H]1[C@H](N(C)C(=O)CCC(=O)NCCC(=O)NCCC(=O)NCCC(=O)NCCC(=O)NCCC(=O)NCCC(=O)NCCC(=O)N[C@H]2CSSC[C@@H](C(=O)NCC(N)=O)NC(=O)CNC(=O)[C@H](Cc3ccccc3)NC(=O)[C@H](C(C)C)NC(=O)[C@H](CCCNC(=N)N)NC(=O)[C@H](Cc3ccccc3)NC(=O)[C@H](C(C)C)NC2=O)C[C@H]2O[C@]1(C)n1c3ccccc3c3c4c(c5c6ccccc6n2c5c31)C(=O)NC4 ({Staurosporine-Suc-βAla-βAla-βAla-βAla-βAla-βAla-βAla}-CVFRVFGCG-NH2; disulfide 1-8)
Activity [4]: 26%
Activity [5]: 41%

CO[C@@H]1[C@H](N(C)C(=O)CCC(=O)NCCC(=O)NCCC(=O)NCCC(=O)NCCC(=O)NCCC(=O)NCCC(=O)NCCC(=O)N[C@H]2CNC(=O)C[C@@H](C(N)=O)NC(=O)CNC(=O)[C@H](Cc3ccccc3)NC(=O)[C@H](C(C)C)NC(=O)[C@H](CCCNC(=N)N)NC(=O)[C@H](Cc3ccccc3)NC(=O)[C@H](C(C)C)NC2=O)C[C@H]2O[C@]1(C)n1c3ccccc3c3c4c(c5c6ccccc6n2c5c31)C(=O)NC4 ({Staurosporine-Suc-βAla-βAla-βAla-βAla-βAla-βAla-βAla}-[Dap]VFRVFGD-NH2; lactam 1-8)
Activity [6]: 95%
Activity [7]: 100%
Activity [8]: 92%
Activity [9]: 100%
Activity [10]: 72%
